The values that follow come from ChEMBL document CHEMBL1147104, “Neonatal coinfection model of coagulase-negative Staphylococcus (Staphylococcus epidermidis) and Candida albicans: fluconazole prophylaxis enhances survival and growth” (Antimicrob Agents Chemother, 2007).

The subject of data set [1] is Rattus norvegicus. The data set is described as follows: Increase in growth of neonatal Wistar rat infected with Candida albicans ATCC 32354 and Staphylococcus epidermidis Hay assessed as weight gain at 10 mg/kg of body weight/day, ip for 4 days beginning 24 hrs before infection relative to control. Format: functional, organism-based. The arrangement: dose 10 mg/kg. In outline: (§1)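 In intralipid-immunosuppressed neonatal Wistar pups, littermates were randomized, dosed i.p. daily for 4 days from 24 h pre-infection, and infected s.c. on days 2 and 3 with 2 × 10⁸ CFU C. albicans, with or without 2 × 10⁶ CFU S. epidermidis. Nonedematous weight was recorded daily for 9 days. Slopes of each pup's weight curve were calculated, and group means were compared by one-way ANOVA.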

The nature of data set [2]: Serum trough levels in Wistar rat pup at 10 mg/kg of body weight/day, ip after 72 hrs by ELISA. Format: ADME, organism-based. On the set-up: dose 10 mg/kg, route intraperitoneal. Conditions: read-out: Cmin. Put shortly: (§2)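 Pups received 10 mg/kg/day i.p. for 4 days. Troughs were taken just before the next dose (24, 48, 72 h) and 24 h after the fourth dose (96 h). Blood was collected by cardiac puncture from 12-15 pups per time point, and serum from 3 pups was pooled per sample, giving 4-5 samples. Serum was stored at −70°C and assayed in one batch. The assay was linear from 0.2 to 200 µg/ml.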
For orientation: ELISA stands for enzyme-linked immunosorbent assay.

Data set [3] relates to Staphylococcus epidermidis. The data set is described as follows: Inhibition of Staphylococcus epidermidis Hay ATCC 55133 at 1 ug/ml by broth microdilution method. Format: functional, organism-based. (Dilution methods test growth across graded concentrations, often in twofold steps.)
The subject of data set [4] is Rattus norvegicus. The data set is described as follows: Survival of neonatal Wistar rat infected with Candida albicans ATCC 32354 at 10 mg/kg of body weight/day, ip for 4 days beginning 24 hrs before infection. The data set is classed as functional. Conditions: route intraperitoneal. In outline: (§3)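 Wistar pups aged 1-2 days, kept with dams, were immunosuppressed with 0.2 ml 20% intralipid i.p. (two doses on day 1, one each on days 2 and 3). Drug or placebo was given i.p. daily for 4 days from 24 h before infection. Littermates were randomized and infected s.c. on days 2 and 3 with 2 × 10⁸ CFU C. albicans, alone or with 2 × 10⁶ CFU S. epidermidis. Survival was followed daily for 9 days; groups were compared by Fisher exact test.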

In data set [5] the test system is Rattus norvegicus. The data set is described as follows: Survival of neonatal Wistar rat infected with Staphylococcus epidermidis Hay and Candida albicans ATCC 32354 at 10 mg/kg of body weight/day, ip for 4 days beginning 24 hrs before infection. Conditions: route intraperitoneal. Format: functional. In outline: as §3
For data set [6], the system named is Rattus norvegicus. The data set is described as follows: Decrease in mortality of neonatal Wistar rat infected with Candida albicans ATCC 32354 at 10 mg/kg of body weight/day, ip for 4 days beginning 24 hrs before infection. Conditions: route intraperitoneal. On the set-up: scale not given: the % may be the effect or the level left. The data set is classed as functional. Put shortly: as §3

Data set [7] relates to Rattus norvegicus. As to the kind of experiment: Increase in growth of neonatal Wistar rat infected with Candida albicans ATCC 32354 assessed as weight gain at 10 mg/kg of body weight/day, ip for 4 days beginning 24 hrs before infection relative to control. The data set is classed as functional, organism-based. The arrangement: dose 10 mg/kg. In outline:
as §1

The nature of data set [8]: Serum trough levels in Wistar rat pup at 10 mg/kg of body weight/day, ip after 96 hrs by ELISA. The note with it: read-out: Cmin. The data set is classed as ADME, organism-based. On the set-up: dose 10 mg/kg, route intraperitoneal. Put shortly:
as §2

Data set [9] in a line: Serum trough levels in Wistar rat pup at 10 mg/kg of body weight/day, ip after 24 hrs by ELISA. Conditions: read-out: Cmin. The data set is classed as ADME, organism-based. The arrangement: dose 10 mg/kg, route intraperitoneal. In outline:
as §2

Data set [10] has as its system Rattus norvegicus. As to the kind of experiment: Decrease in mortality of neonatal Wistar rat infected with Candida albicans ATCC 32354 and Staphylococcus epidermidis Hay at 10 mg/kg of body weight/day, ip for 4 days beginning 24 hrs before infection. Format: functional. The arrangement: scale not given: the % may be the effect or the level left. The note with it: route intraperitoneal. In outline:
as §3

Another data set concerns Candida albicans. As to the kind of experiment: Inhibition of Candida albicans ATCC 32354 at 1 ug/ml by broth microdilution method. Format: functional, organism-based. In outline: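 CLSI M27-A2 broth microdilution. Inoculum was 1-5 × 10³ CFU/ml in RPMI 1640 buffered with MOPS to pH 7. Twofold drug dilutions from 125 to 0.25 µg/ml were tested at 35°C for 48 h, with visual reads at 24 and 48 h. The MIC was the lowest concentration giving a ≥50% decrease in turbidity. Trailing growth at 48 h was counted as susceptible.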

Data set [11] is described as follows: Serum trough levels in Wistar rat pup at 10 mg/kg of body weight/day, ip after 48 hrs by ELISA. The note with it: read-out: Cmin. On the set-up: dose 10 mg/kg, route intraperitoneal. Format: ADME, organism-based. In outline:
as §2

Molecules are shown by their SMILES. Active and inactive are the calls of the source. The calls are words filed in the database; no cut-off is given here.

Regarding `OC(Cn1cncn1)(Cn1cncn1)c1ccc(F)cc1F` [FLUCONAZOLE], the outcome in the data set with Rattus norvegicus [1], in the data set on Rattus norvegicus [7] and in the data set with Candida albicans was Active. Besides, the concentration at 72 h in data set [2] turned out to be 1510 ng/mL. Besides, in [3], the result was inactive. For the same compound, the survival at 10 mg/kg worked out at 85.7% in the data set on Rattus norvegicus [4] and 75.6% with Rattus norvegicus [5]. For the same compound, the results for the Activity with Rattus norvegicus [6] and with Rattus norvegicus [10] were 30% and 36%, respectively. Further, the concentration at 96 h in data set [8] worked out at 1030 ng/mL. Moreover, in [9], the concentration at 24 h came to 1550 ng/mL. In data set [11], the concentration at 48 h stood at 2500 ng/mL.
